Data published in ChEMBL document CHEMBL4130603, “Anti-inflammatory Grayanane Diterpenoids from the Leaves of Rhododendron molle” (J Nat Prod, 2018).

How the values were obtained:
RAW264.7 [1] = experiment: Antiinflammatory activity in mouse RAW264.7 cells assessed as inhibition of LPS-induced nitric oxide production by griess assay; format: functional, cell-based
How it was run: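 RAW 264.7 mouse macrophages induced with LPS; NO production measured over five test concentrations to derive IC50; means ± SD, n = 3; dexamethasone positive control.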

[2] = Cytotoxicity against mouse RAW264.7 cells assessed as survival rate at 200 uM measured in presence of LPS by MTT assay relative to control; format: cell-based; details: read-out: Survival
How it was run: (§1)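 RAW 264.7 mouse macrophages treated with compound at 200 μM, with or without 1 μg/mL LPS. Viability read by MTT and expressed as survival rate (%). Values are means ± SD, n = 3.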

RAW264.7 [3] = experiment: Antiinflammatory activity in mouse RAW264.7 cells assessed as inhibition of LPS-induced nitric oxide production at 40 uM by griess assay relative to control; format: functional
How it was run: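 LPS-stimulated RAW 264.7 mouse macrophages; nitric oxide production measured; single-concentration screen of inhibition relative to control. Dexamethasone as positive control.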

[4] = Cytotoxicity against mouse RAW264.7 cells assessed as survival rate at 200 uM measured in absence of LPS by MTT assay relative to control; format: cell-based; details: read-out: Survival; how it was run: as §1
RAW264.7 [5] = experiment: Cytotoxicity against mouse RAW264.7 cells at 200 uM measured in presence of LPS by MTT assay; format: cell-based; details: raw264.7, 200 µM
How it was run: (§2)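 MTT viability of RAW 264.7 mouse macrophages exposed to compound at 200 μM, with or without 1 μg/mL LPS; reported as cell survival rate (%).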

RAW264.7 [6] = experiment: Cytotoxicity against mouse RAW264.7 cells at 200 uM measured in absence of LPS by MTT assay; format: cell-based; details: raw264.7, 200 µM; how it was run: as §2

Structure (SMILES) | IC50 (RAW264.7 [1]) [µM] | viability at 200 µM [2] [%] | inhibition at 40 µM (RAW264.7 [3]) [%] | viability at 200 µM [4] [%] | Activity (RAW264.7 [5]) | Activity (RAW264.7 [6])
CC1(C)[C@@H](O)[C@H](O)[C@H]2[C@](C)(O)[C@@H]3CC[C@@H]4[C@@H](O)[C@@]3(C[C@@H](O)[C@@]21O)C[C@@]4(C)O | 8 | 90.4 | > 50 | 97 | – | –
CC1(C)[C@H]2O[C@H]2[C@H]2[C@](C)(O)[C@@H]3CC[C@@H]4[C@@H](O)[C@@]3(C[C@@H](O)[C@@]21O)C[C@@]4(C)O | 7 | 98.4 | > 50 | 96.5 | – | –
C=C1[C@@H]2[C@@H](O)[C@H](O)C(C)(C)[C@@]2(O)[C@H](O)C[C@]23C[C@@](C)(O)[C@H](CC[C@@H]12)[C@H]3O | 8.1 | 97.5 | > 50 | 98.1 | – | –
C=C1[C@@H]2[C@@H]3O[C@@H]3C(C)(C)[C@@]2(O)[C@H](O)C[C@]23C[C@@](C)(O)[C@H](CC[C@@H]12)[C@H]3O | 35.4 | 92 | > 50 | 90.3 | – | –
CO[C@H]1[C@H](O)C(C)(C)[C@@]2(O)[C@H](OC(C)=O)C[C@]34C[C@@](C)(O)[C@H](CC[C@H]3[C@@](C)(O)[C@H]12)[C@H]4O | 4.6 | 97.3 | > 50 | 98.3 | – | –
CC(=O)O[C@@H]1[C@H]2CC[C@H]3[C@@](C)(O)[C@@H]4[C@@H]5O[C@@H]5C(C)(C)[C@@]4(O)[C@H](O)C[C@@]13C[C@@]2(C)O | > 40 | – | – | – | Non-Toxic | Non-Toxic
CC(=O)O[C@@H]1C[C@]23C[C@@](C)(OC(C)=O)[C@H](CC[C@H]2[C@@](C)(O)[C@@H]2[C@@H]4O[C@@H]4C(C)(C)[C@@]12O)[C@H]3O | 10.1 | 99.7 | > 50 | 98.9 | – | –
C=C1[C@@H]2[C@@H](OC)[C@H](O)C(C)(C)[C@@]2(O)[C@H](O)C[C@]23C[C@@](C)(O)[C@H](CC[C@@H]12)[C@H]3O | > 40 | – | – | – | Non-Toxic | Non-Toxic
CO[C@@H]1[C@H]2C(C)=C3CC[C@@H]4[C@@H](O)[C@@]3(C[C@@H](OC(C)=O)[C@]2(O)C(C)(C)[C@H]1O)C[C@@]4(C)O | > 40 | – | – | – | Non-Toxic | Non-Toxic
C=C1[C@@H]2[C@@H](O)[C@H](O)C(C)(C)[C@@]2(O)[C@H](OC(C)=O)C[C@]23C=C(C)[C@H](CC[C@@H]12)[C@H]3O | > 40 | – | – | – | Non-Toxic | Non-Toxic
CO[C@H]1[C@H](O)C(C)(C)[C@@]2(O)[C@H](O)C[C@]34C[C@@](C)(O)[C@H](CC[C@H]3[C@@](C)(O)[C@H]12)[C@H]4O | > 40 | – | – | – | Non-Toxic | Non-Toxic
CC(=O)O[C@@H]1C[C@]23C[C@@](C)(O)[C@H](CC[C@H]2[C@@](C)(O)[C@@H]2[C@@H]4O[C@@H]4C(C)(C)[C@@]12O)[C@H]3O | 2.8 | 93.6 | > 50 | 101 | – | –
CC(=O)O[C@@H]1C[C@]23C[C@@](C)(O)[C@H](CC[C@H]2[C@@](C)(O)[C@@H]2C[C@H](O)C(C)(C)[C@@]12O)[C@H]3O | > 40 | – | – | – | Non-Toxic | Non-Toxic
CO[C@H]1[C@H](O)C(C)(C)[C@@]2(O)[C@H](OC(C)=O)C[C@]34C[C@@](C)(O)[C@H](CC[C@H]3[C@@](C)(O)[C@H]12)[C@H]4O[C@H]1[C@H](O)C(C)(C)[C@@]2(O)[C@H](OC(C)=O)C[C@]34C[C@@](C)(O)[C@H](CC[C@H]3[C@@](C)(O)[C@H]12)[C@H]4O | > 40 | – | – | – | Non-Toxic | Non-Toxic
CO[C@@H]1[C@H]2[C@@H](C)[C@]34CC[C@H]5C(C)=C[C@]3(C[C@@H](OC(C)=O)[C@]2(O4)C(C)(C)[C@H]1O)[C@@H]5O | > 40 | – | – | – | Non-Toxic | Non-Toxic
CC(=O)O[C@@H]1C[C@]23C[C@@](C)(O)[C@H](CC[C@H]2[C@@](C)(O)[C@@H]2[C@@H](O)[C@H](O)C(C)(C)[C@@]12O)[C@H]3O | 9.3 | 99.8 | > 50 | 98.8 | – | –
CC(=O)O[C@@H]1[C@H]2CC[C@H]3[C@@](C)(O)[C@@H]4[C@@H](O)[C@H](O)C(C)(C)[C@@]4(O)[C@H](OC(C)=O)C[C@@]13C[C@@]2(C)O | 10.3 | 93.9 | > 50 | 97.4 | – | –
C=C1[C@@H]2[C@@H](OC)[C@H](O)C(C)(C)[C@@]2(O)[C@H](OC(C)=O)C[C@]23C[C@@](C)(O)[C@H](CC[C@@H]12)[C@H]3O | > 40 | – | – | – | Non-Toxic | Non-Toxic
C=C1[C@@H]2[C@@H](O)[C@H](O)C(C)(C)[C@@]2(O)[C@H](OC(C)=O)C[C@]23C[C@@](C)(O)[C@H](CC[C@@H]12)[C@H]3O | > 40 | – | – | – | Non-Toxic | Non-Toxic
CC(=O)O[C@@H]1C[C@]23C=C(C)[C@H](CC[C@H]2[C@@](C)(O)[C@@H]2[C@@H]4O[C@@H]4C(C)(C)[C@@]12O)[C@H]3O | > 40 | – | – | – | Non-Toxic | Non-Toxic
CO[C@H]1[C@H](O)C(C)(C)[C@@]2(O)[C@H](OC(C)=O)C[C@]34C[C@@](C)(O)[C@H](CC[C@H]3[C@@](C)(O)[C@H]12)[C@H]4OC(C)=O | > 40 | – | – | – | Non-Toxic | Non-Toxic
CC(=O)O[C@@H]1C[C@]23C[C@@](C)(O)[C@H](CC[C@H]2[C@@](C)(O)[C@@H]2[C@@H](Cl)[C@H](O)C(C)(C)[C@@]12O)[C@H]3O | 5.8 | 95.2 | > 50 | 99.3 | – | –
C=C1C[C@@]23C[C@@H](O)[C@@]4(O)C([C@@H]5O[C@@H]5C4(C)C)[C@](C)(O)[C@@H]2CC[C@@H]1[C@H]3O (stereo partly specified) | > 40 | – | – | – | Non-Toxic | Non-Toxic
C=C1[C@@H]2CC[C@@H]3C[C@@]2(C[C@@H](O)[C@@]2(O)[C@H]1C[C@H](O)[C@]2(C)CO)C[C@@]3(C)O | > 40 | – | – | – | Non-Toxic | Non-Toxic
C=C1[C@@H]2CC[C@@H]3C[C@@]2(C[C@@H](OC(C)=O)[C@@]2(O)[C@H]1C[C@H](O)C2(C)C)C[C@@]3(C)O | > 40 | – | – | – | Non-Toxic | Non-Toxic
C=C1C[C@@]23C[C@@H](OC(C)=O)[C@@]4(O)[C@@H]([C@@H](O)[C@H](O)C4(C)C)[C@](C)(O)[C@@H]2CC[C@@H]1[C@H]3O | > 40 | – | – | – | Non-Toxic | Non-Toxic
CC(=O)O[C@@H]1C[C@@]23C[C@]4(C)O[C@@H](C[C@@H]4[C@H]2O)[C@H]3[C@@](C)(O)C2[C@@H]3O[C@@H]3C(C)(C)[C@]21O (stereo partly specified) | > 40 | – | – | – | Non-Toxic | Non-Toxic
C=C1[C@@H]2CC[C@@H]3C[C@@]2(C[C@@H](O)[C@@]2(O)[C@H]1C[C@H](O)C2(C)C)C[C@@]3(C)O | 3.5 | 93.8 | > 50 | 96.4 | – | –
C=C1[C@@H]2CC[C@@H]3[C@@H](O)[C@@]2(C[C@@H](O)[C@@]2(O)[C@H]1C[C@H](O)C2(C)C)C[C@@]3(C)O | > 40 | – | – | – | Non-Toxic | Non-Toxic
C[C@@H]1C[C@H]2[C@@H]3CCC4=CC(=O)C=C[C@]4(C)[C@@]3(F)[C@@H](O)C[C@]2(C)[C@@]1(O)C(=O)CO [DEXAMETHASONE] | 0.8 | 97.1 | – | 97.7 | – | –
